Bioassay records from PubChem.
A selection: hits, their analogues and other compounds. The true share with any hit is near 1.7%.
CAL PDZ FP-1 = CAL PDZ (human) peptide binding inhibition. Q9HD26. purified CAL PDZ, TMR-peptide fluorescence polarization, 1 h. inhibition, % at 24.9 µM. 300,000 compounds, 0.92% hits. AID 602252;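 active = mean inhibition of at least 30% with at least half of replicates also reaching 30%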;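 also: 0% = DMSO neutral control and 100% = excess unlabeled competitor peptide PRC23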
CAL PDZ FP-2 = blocks peptide binding to human CAL PDZ domain | Q9HD26 | purified CAL PDZ, TMR-peptide fluorescence polarization, 1 h | AID 504414 | inhibition, % at 20 µM | 330,000 compounds, 0.02% hits;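 active = highest replicate inhibition of at least 40%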;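 also: plate controls were DMSO neutral control wells for no effect and unlabeled competitor peptide control wells for full effect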
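Material: tagged CAL PDZ domain; buffer or medium: 25 mM sodium phosphate pH 7.4, 150 mM NaCl, TCEP, IgG, Thesit; compound dosing: single point, 20 µM; schedule: 1 h incubation at room temperature before polarization reading; measured by: FP readout, S and P plane fluorescence; read-out basis: percent inhibition from loss of millipolarization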
miR-122 sensor = miR-122 inhibition in Huh7 cells; Huh7 miR-122 Renilla luciferase sensor, 48 h; neutral wells = 0, positive control = 100; activation (reporter increase), % at 12.5 µM; 340,000 compounds, 0.3% hits; AID 602342;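 active = mean replicate activation score at least 90 and every replicate individually at or above 90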;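 also: higher luciferase means less miR-122 activity so hits act as miR-122 inhibitors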
PGC1a acetyl inh = lowers PGC1a acetylation signal in U2OS cells. inhibition, % at 15.6 µM. AlphaScreen anti-acetyl-lysine; with virally co-expressed GCN5 acetyltransferase. 350,000 compounds, 0.17% hits. AID 651687;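 active = every replicate shows inhibition of at least 40%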;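 also: 0% = neutral control wells and 100% = positive control wells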
ARNT TACC3 PPI = disruptors of human ARNT/TACC3 interaction; Q9Y6A5; AlphaScreen His-ARNT PAS-B/GST-TACC3 binding, luminescence; TACC3 fragment carries E629A point mutation; inhibition, % at 9.99 µM; 390,000 compounds, 0.66% hits;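 active = mean inhibition of replicates at least 50% and at least half of replicates each reaching 50%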;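 also: 0% = complete ARNT plus TACC3 wells and 100% = ARNT alone without TACC3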
F508del corr = correctors of CFTR F508del function in bronchial epithelial cells; 350,000 compounds, 0.36% hits; activity (quench increase), % at 7.58 µM; CFBE cells, YFP halide quenching; stimulated with forskolin plus potentiator P3; % fluorescence drop versus neutral controls;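 active = mean added fluorescence quench of at least 8% versus neutral control, with both replicates also reaching 8%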;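 also: cells transiently co-express mutant CFTR-F508del with the halide-sensitive YFP; corrector assay measuring rescue of mutant channel to the surface after 24 h compound exposure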
* = called active by the depositor; ? = inconclusive; . = no result shown; [ ] = remark or other dose.

SMILES	CAL PDZ FP-1	CAL PDZ FP-2	miR-122 sensor	PGC1a acetyl inh	ARNT TACC3 PPI	F508del corr
CCC1CCCCN1S(=O)(=O)c1ccc(NC(=O)c2cccs2)cc1 (stereo not given)	-1.7	-2.5	.	-5.1	0.0	.
C=CC(C)(C)c1[nH]cnc1/C=C1\NC(=O)C(C(C)C)NC1=O (stereo not given)	-0.5	-0.2	7.2	-0.7	0.2	8.5*
C[C@@H]1CN([C@H](C)CO)C(=O)c2cc(/C=C/c3ccccc3)cnc2O[C@@H]1CN(C)C(=O)Cc1cccnc1	.	.	-0.7[16.7 µM]	0.2	-5.2	-0.4
Cc1cccc(/C=N/NC(=O)c2cc(C)nc3ccccc23)n1	150.8*	-0.6	3.3	3.3	39.9	4.6
C[C@H]1CN([C@@H](C)CO)C(=O)c2cccc(NS(=O)(=O)c3ccc(F)cc3)c2O[C@@H]1CN(C)Cc1ccc(Cl)c(Cl)c1	.	.	8.9[16.7 µM]	-17.1	-0.8	1.0
COc1ccccc1NS(=O)(=O)c1cccc(C(=O)N/N=C/c2ccc(OCC(=O)O)cc2)c1	.	-1.0	.	.	-2.2	1.3
Nc1nsc2ccccc12	-1.8	-2.2	3.6	-43.9	3.2	0.5
CCOc1ccc2nc3cc(N=Nc4ccc(N)nc4N)ccc3c(N)c2c1	9.8	56.1*	-29.3	11.7	15.7	.
CCn1ncc(CN2CCC(Oc3ccc(C(=O)N4CCCC4)cc3)CC2)c1C	.	-0.1	3.2	3.1	-0.7	4.0
O=C(Nc1ccc(N2CCOCC2)cc1)c1cccc(S(=O)(=O)N2CCCCC2)c1	1.9	-3.4	2.9	-5.8	-7.1	.
CC(=O)OCCn1c(C)[n+](CCOC(C)=O)c2cc(Cl)c(Cl)cc21	3.1	-0.7	.	?	-5.3	-0.2
COc1cccc(S(=O)(=O)N[C@@H]2CC[C@@H](CCn3cc(-c4ccccn4)nn3)O[C@H]2CO)c1	.	.	.	-3.6	.	1.5
Cc1cc(C(=O)NNC(=S)NC(=O)/C=C/c2ccccc2Cl)n[nH]1	3.3	-3.6	0.4	-10.6	62.1*	.
O=C(N/N=C\c1cccc(Cl)c1)c1ccc(Cn2cc(Br)c([N+](=O)[O-])n2)o1	86.3*	4.4	.	.	0.6	.
COc1cc2c(cc1OC)C(C)N(C(=O)Nc1ccc(F)cc1)CC2 (stereo not given)	-2.1	-1.6	-2.7	-13.3	6.9	3.0
O=C(COc1nsnc1N1CCOCC1)N/N=C/c1ccccc1O	-1.7	-1.5	.	.	59.0*	2.6
CC(C)C#Cc1ccc([C@@H]2[C@@H](CO)N3C(=O)CN(C(=O)NC4CCCC4)C[C@H]23)cc1	.	.	.	-10.3	.	-1.8
C[C@H](CO)N1C[C@H](C)[C@H](CN(C)C(=O)Nc2ccc(F)cc2)Oc2ccc(NC(=O)Nc3ccc4c(c3)OCO4)cc2CC1=O	.	.	-4.5[16.7 µM]	-4.5	8.0	-0.1
CC1(OC(=O)CCc2ccccc2)C(=O)C=C2C=C3CCCN3C=C2C1=O (stereo not given)	-2.6	0.1	-3.8	.	8.6	0.1
Cc1ccc(/C(=N/Nc2ncnc3ccccc23)C(=O)O)cc1	6.7	-3.2	0.6	-31.5	60.8*	1.0
COc1ccc(NC(=O)N(C)C[C@@H]2OCCCC[C@@H](C)Oc3ccc(NS(=O)(=O)c4ccc(OC)cc4)cc3C(=O)N([C@@H](C)CO)C[C@H]2C)cc1	.	.	29.1[16.7 µM]	-1.1	24.0*	2.7
CCCN1C[C@H](C)[C@H](OC)CN(C)C(=O)c2cc(NC(=O)NC3CCCCC3)ccc2OC[C@@H]1C	.	.	7.2[16.7 µM]	.	-15.1	-0.6
CN(Cc1ccccc1)C(=O)CCN1C(=O)c2cccc([N+](=O)[O-])c2C1=O	.	.	.	.	.	-2.8
COc1ccc(NS(=O)(=O)c2cc(NC(=O)Cc3c(F)cccc3Cl)ccc2OC)cc1	.	-2.2	?	-8.3	-0.9	19.5*
COc1ccccc1C(=O)Nc1ccc2c(c1)nc(CN1CCCCC1)n2C	70.8*	-1.0	-0.7	.	0.6	-0.6
SMILES	CAL PDZ FP-1	CAL PDZ FP-2	miR-122 sensor	PGC1a acetyl inh	ARNT TACC3 PPI	F508del corr
Cc1cc(O)c(Sc2ncn[nH]2)cc1NS(=O)(=O)c1ccc(Cl)cc1	-2.9	-2.5	-4.0	-3.0	3.5	1.7
COc1ccc(C(NC(C)=O)c2ccc3cccnc3c2O)c(OC)c1 (stereo not given)	-0.3	-0.1	-15.7	22.6	63.7*	.
COc1ccc(CN2CCn3ncc(C(=O)Nc4ccccc4)c3C2=O)cc1	1.5	0.7	0.3	129.1*	0.7	.
COc1cccc(-c2nc(N3CCN(C)CC3)c3ccccc3n2)c1O	2.5	-0.9	6.2	-14.6	17.3	14.2*
Cc1cc(=O)[nH]c(N/N=C/c2cccs2)n1	-0.8	-2.9	-5.8	8.7	30.7	.
C[C@@H]1CN([C@@H](C)CO)C(=O)c2cccc(NC(=O)c3ccc(-c4nccs4)cc3)c2O[C@H]1CN(C)C(=O)Nc1ccc(C(F)(F)F)cc1	.	.	-2.1[16.7 µM]	6.5	-7.9	-3.1
COC(=O)C[C@H]1C[C@H]2c3cc(N(C)C)ccc3O[C@H]2[C@H](CO)O1	.	.	-2.6[16.7 µM]	15.1	34.1	1.3
Clc1cccc2c1CCN(Cc1nc(-c3cnccn3)no1)C2	55.6*	.	.	-3.6	-4.3	3.5
O=C(NCCN1CCN(c2ccccc2F)CC1)c1ccc2nc3ccccc3c(=O)n2c1	-2.7	-0.8	.	-2.1	48.2*	-0.3
COc1ccc(CNCc2c(O)c(Cl)cc3c(C)c(C)c(=O)oc23)c(OC)c1	31.6*	-0.5	-1.9	1.2	-2.3	1.8
COc1ccccc1-c1ccc2c(c1)[C@H]1[C@H](CCN1C(=O)C1CCOCC1)[C@@H](CO)N2	.	.	-5.0[16.7 µM]	-7.9	-2.2	1.5
CCn1c2ccccc2c2cc([N+](=O)[O-])ccc21	3.6	0.1	.	-7.0	-4.3	0.4
O=C(NCCCO)c1ccc2nc(-c3ccco3)c(-c3ccco3)nc2c1	2.1	-0.2	-0.2	.	46.7*	-1.8
CCOC(=O)C1CCCN(Cc2nc(N)nc(Nc3ccc(Cl)cc3)n2)C1 (stereo not given)	.	-2.0	0.1	0.5	35.0	.
CC(=O)Nc1ccc2c(c1)C(=O)N(C)[C@H]1CC[C@H](CC(=O)N3CCc4ccccc4C3)O[C@@H]1CO2	.	.	-29.2[16.7 µM]	10.0	4.6	-2.0
COc1ccc2nc(SCC(=O)NCc3ccc(F)cc3)[nH]c2c1	.	0.6	1.5	-4.2	-0.2	0.7
CO[C@H]1CN(C)C(=O)c2cc(NC(C)=O)ccc2OC[C@H](C)N(C(=O)c2ccncc2)C[C@H]1C	.	.	17.5[16.7 µM]	5.8	21.8	8.4*
COc1ccc(S(=O)(=O)N(C)C[C@H]2Oc3ccc(NS(=O)(=O)c4ccc(Cl)cc4)cc3CC(=O)N([C@H](C)CO)C[C@H]2C)cc1	.	.	-16.0[16.7 µM]	-5.7	10.5	-1.3
COc1ccc(N=Cc2sc3ccccc3c2Cl)cc1	-2.3	-1.2	15.7	1.2	7.8	.
Cc1cccc(S(=O)(=O)N[C@H]2CC[C@@H](CCn3cc(-c4ccccn4)nn3)O[C@H]2CO)c1	.	.	.	6.6	.	0.2
